Assay results from ChEMBL document CHEMBL1799947, “Synthesis, transport and antiviral activity of Ala-Ser and Val-Ser prodrugs of cidofovir” (Bioorg Med Chem Lett, 2011).
Calls of active or inactive are those of the source. The calls are words filed in the database; no cut-off is given here.

Legend:
Plasma [1] = assay: Drug uptake in fasted Albino Sprague-Dawley rat plasma at 10 mg/kg administered into gastrointestinal tract measured up to 4 hrs; type: ADME, organism-based; parameters: dose 10 mg/kg; settings: in vivo, other
Method in brief: (§1)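 Rats received 3 mg of drug (about 10 mg/kg) by direct injection into the gastrointestinal tract. Plasma was sampled over a 4 h time course. Read-out was dose-corrected total cidofovir species in plasma.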

Plasma [2] = assay: Prodrug conversion in CFW Swiss-Webster mouse plasma assessed as cidofovir monoethyl ester formation at 10 mg/kg administered through oral gavage; type: ADME, organism-based; parameters: dose 10 mg/kg, route oral; settings: in vivo
Vaccinia virus [3] = assay: Antiviral activity against Vaccinia virus Copenhagen infected in HFF cells assessed as reduction in plaque formation after 3 days; type: functional, organism-based; settings: Orthopoxvirus vaccinia, 72 h
[4] = Antiviral activity against Cowpox virus Brighton infected in HFF cells assessed as reduction in plaque formation after 3 days; type: functional, cell-based, Cowpox virus (Brighton Red); settings: 72 h
Human betaherpesvirus 5 = assay: Antiviral activity against Human cytomegalovirus Towne infected in HFF cells assessed as reduction in plaque formation after 10 days; type: functional, organism-based; settings: Human betaherpesvirus 5, Towne, 240 h
Method in brief: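 HCMV plaque reduction assay incubated 10 days, with ganciclovir as the positive control.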

[5] = Cytotoxicity against human KB cells after 48 hrs by crystal violet staining technique; type: cell-based
[6] = (§2) Cytotoxicity against HFF cells; type: cell-based; settings: human, HFF cells
Vaccinia virus [7] = assay: Antiviral activity against Vaccinia virus Copenhagen infected in HFF cells assessed as reduction in plaque formation up to 100 uM after 3 days; type: functional, organism-based; settings: Orthopoxvirus vaccinia
Plasma [8] = assay: Prodrug conversion in fasted Albino Sprague-Dawley rat assessed as increase of cidofovir species level in plasma at 10 mg/kg into gastrointestinal tract relative to cidofovir or cyclic cidofovir; type: ADME, organism-based; parameters: dose 10 mg/kg; settings: in vivo, other; method in brief: as §1
HFF = assay: as §2; type: cell-based; settings: human, hff

Row | Structure (SMILES) | Drug uptake (Plasma [1]) | IC50 (Vaccinia virus [3]) | IC50 [4] | IC50 (Human betaherpesvirus 5) | CC50 at 48 h [5] | further results
1 | CCOP(=O)(CO[C@H](CO)Cn1ccc(N)nc1=O)OC[C@H](NC(=O)[C@H](C)N)C(=O)OC (some centres undefined) | Active |  |  |  |  | Activity (Plasma [2]): Active
2 | CCOP(=O)(CO[C@H](CO)Cn1ccc(N)nc1=O)OC[C@H](NC(=O)[C@@H](N)C(C)C)C(=O)OC (some centres undefined) | Not Active |  |  |  |  | Activity (Plasma [2]): Active
3 | CC(C)OC(=O)[C@H](COP(=O)(O)CO[C@H](CO)Cn1ccc(N)nc1=O)NC(=O)[C@@H](N)C(C)C |  | > 100 µM | > 100 µM | 0.32 µM | > 100 µM | 
4 | CC(C)OC(=O)[C@H](COP1(=O)CO[C@@H](Cn2ccc(N)nc2=O)CO1)NC(=O)[C@H](N)C(C)C (some centres undefined) | Active |  |  |  |  | 
5 | COC(=O)[C@H](COP1(=O)CO[C@@H](Cn2ccc(N)nc2=O)CO1)NC(=O)[C@@H](N)C(C)C (some centres undefined) |  | 100 µM | > 30 µM | 0.3 µM | > 100 µM | CC50 [6]: > 100 µM
6 | CCOP(=O)(O)CO[C@H](CO)Cn1ccc(N)nc1=O |  |  |  |  |  | Activity (Vaccinia virus [7]): inactive
7 | CC(C)OC(=O)[C@H](COP(=O)(O)CO[C@H](CO)Cn1ccc(N)nc1=O)NC(=O)[C@H](N)C(C)C (mixture of isomers) | Active | > 100 µM | > 100 µM | 1.3 µM | > 100 µM | fold change (FC) (Plasma [8]): 15
8 | Nc1ccn(C[C@@H](CO)OCP(=O)(O)O)c(=O)n1.O.O [CIDOFOVIR] | Active | 20 µM | 30 µM | 0.11 µM | > 100 µM | CC50 [6]: > 100 µM
9 | Nc1ccn(C[C@H]2COP(=O)(O)CO2)c(=O)n1 [CYCLIC CIDOFOVIR] | Active | 40 µM | 30 µM | 0.25 µM | > 100 µM | CC50 (HFF): 100 µM
10 | Nc1ncnc2c1ncn2[C@@H]1O[C@H](CO)[C@@H](O)[C@@H]1O [VIDARABINE] |  | 2 µM |  |  |  | 
